# Sampled rows, rich in hits. Any-hit rate of the full collection: about 4.8%.
# Beta apoptosis: blocks beta cell apoptosis; AID 435005; hit rate 0.8% among 300,000; protection from apoptosis, % (no concentration beside the values); INS-1E cytokine-induced death, ATP luminescence, 48 h; percent of positive-control rescue, neutral wells zero;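 active means Every replicate reaches about 75%, or at least half do and their mean reaches it too, limit read from the data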;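 further: higher means more ATP so stronger rescue from cytokine killing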
# Efflux pump mplx: antifungal efflux pump inhibition, Nile Red retention; hit rate 0.44% among 330,000; S. cerevisiae Candida pump triplex; inhibition, % at 10 µM;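 active means plate passing quality check with inhibition over a set limit, or well fluorescence over plate mean plus 4 SD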;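 further: Nile Red retained in pooled yeast measured as flow cytometry median fluorescence; higher means more Nile Red kept so more efflux inhibition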
# SUMO Mot1 rescue: inhibitors of SUMOylation pathway: yeast Mot1-301 growth rescue | S. cerevisiae Mot1-301 growth rescue, ATP luminescence, 38.5C; percent above DMSO median, 100 means doubled | growth rescue, % at 18.8 µM | hit rate 1% among 320,000 | AID 2716;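 active means every valid replicate shows activation above 250% relative to neutral control wells; inactive means the rest, any valid replicate at or below 250%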
# CSC inhib: blocks cancer stem cells; hit rate 1.1% among 300,000; inhibition, % at 7.5 µM; AID 2717; cancer stem cell-like cells viability, luminescence; in the data active means inhibition above about 75%; tested in HMLE shEcad cells
# WT yeast gro inh: growth inhibition of WT yeast, mitochondrial fusion screen. hit rate 2.1% among 190,000. mitochondrial fusion phenotypic screen, WT strain. AID 1362. inhibition, % at 10 µM; in the data active means inhibition above about 58%; tested in S. cerevisiae
# T cruzi repl: T. cruzi replication inhibition; T. cruzi beta-gal in NIH3T3, luminescence, 90 h; inhibition, % (concentration not given with the values); hit rate 1.4% among 300,000; AID 1885;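 active means mean inhibition across valid replicates above about 55%, limit read from the data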;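 further: signal also drops with host cell toxicity which is not excluded here; higher percent means less beta-gal luminescence so fewer parasites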
#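 compound dosing = single 50 nL compound addition per well in DMSO | material = NIH/3T3 host cells with β-galactosidase reporter T. cruzi | input = 5,000 host fibroblasts per well | timing = ≥90 h infection period, 3 h prior cell attachment | read-out basis = percent inhibition of parasite-derived β-gal signal | detection = GalScreen β-gal luminescence, detergent lysis, 60 min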
# Numbers stand for hits; i = inactive; nt = no result given; + = active, no number.
SMILES,Beta apoptosis,Efflux pump mplx,SUMO Mot1 rescue,CSC inhib,WT yeast gro inh,T cruzi repl
Cc1ccc(NC2=NCCCS2)cc1Cl,i,i,i,i,nt,i
Cc1ccc(N2C(=O)NC(=O)/C(=C/c3cnn(-c4ccc(C)cc4)c3)C2=O)cc1,85,i,i,i,i,i
Cc1ccccc1-n1c(/C=C/c2ccccn2)nc2ccccc2c1=O,i,i,i,i,nt,i
COc1ccc(C(=O)OC2C[C@H]3CC[C@H](C2)N3C)cc1OC (stereo not given in full),i,i,327,i,nt,nt
Cc1nc2ccccc2c(=O)n1-c1cc([N+](=O)[O-])cc([N+](=O)[O-])c1,i,i,i,i,nt,55
Cc1nc2ccccc2c(=O)n1-c1ccncc1,i,i,i,i,nt,i
CC(C)Nc1ccc(Nc2ccccc2)cc1,113,i,i,i,nt,56
CCC1(CC)C(=O)N(Cc2ccccc2)C(=O)N(Cc2ccccc2)C1=O,i,i,i,i,i,61
C[C@H]1C[C@@H](C)C(=O)[C@@H]([C@H](O)CC2CC(=O)NC(=O)C2)C1,i,i,430,i,i,58
c1ccc2c(CN3CCCCCC3)c[nH]c2c1,100,i,i,i,i,i
CCOC(=O)c1ccc(-[n+]2c(-c3ccccc3)cc(-c3ccccc3)cc2-c2ccccc2)cc1,123,i,i,i,nt,65
O=P(Oc1ccccc1)(Oc1ccccc1)c1ccccc1,i,i,i,i,nt,i
CCOC(=O)C1(c2ccccc2)CCN(CCC(=O)Nc2ccc(F)cc2)CC1,i,i,i,nt,nt,nt
COC(=O)C1=C(c2ccc(F)cc2OCc2ccccc2)C[C@@H]2CC[C@H]1N2C(=O)NCCCOC(C)C,i,i,i,i,nt,nt
CCc1ccc(CN2CCCC(C(=O)c3sccc3C)C2)o1 (stereo not given),i,i,i,i,i,55
Cn1c(O)c(/C=C/C=Nc2ccccc2)c(=O)n(C)c1=S,i,i,i,i,i,i
Cc1ccsc1C(=O)C1CCCN(Cc2cnc(N(C)C)s2)C1 (stereo not given),i,i,i,i,i,59
CCC(=O)N1CC(=O)Nc2ccc(F)cc2C1c1ccccc1 (stereo not given),i,i,i,i,i,i
O=c1[nH]c(CN2CC=C(c3ccccc3)CC2)nc2cc(C(F)(F)F)ccc12,i,i,i,i,i,i
Cc1ccsc1C(=O)C1CCCN(Cc2cnc(N3CCOCC3)s2)C1 (stereo not given),i,i,i,i,i,60
O=c1[nH]c(CN2CC=C(c3ccccc3)CC2)nc2scc(-c3ccccc3)c12,i,i,i,81,nt,i
CC1CCC(C(C)C)C(OP(N)(=O)c2ccccc2)C1 (stereo not given),i,i,i,nt,i,i
COC(=O)C1=C(c2ccc(F)cc2F)C[C@@H]2CC[C@H]1N2C(=O)NCCOc1ccccc1,i,i,i,i,nt,nt
CCOC(=O)CN1C(=O)C2(C(C#N)=C(N)Oc3ccccc32)C(C(=O)OC)=C1C (stereo not given),i,i,i,i,i,i
Cc1ccc(C2SCC(=O)Nc3c2c(=O)[nH]n3C2CCOC(C)(C)C2)cc1 (stereo not given),i,i,i,i,i,i
SMILES,Beta apoptosis,Efflux pump mplx,SUMO Mot1 rescue,CSC inhib,WT yeast gro inh,T cruzi repl
CCCCn1c(O)c(C(C)=NCCCN(CC)CC)c(=O)[nH]c1=O,i,i,i,i,i,58
CN1CCc2cc3c(c4c2C1Cc1ccccc1-4)OCO3 (stereo not given),88,i,i,i,nt,i
c1ccc2sc(C3CCNCC3)nc2c1,i,i,i,i,nt,64
CCc1ccc(NP(=O)(Oc2ccccc2F)Oc2ccccc2F)cc1,i,i,i,i,62,i
Cc1cccc(N/N=C(\C(N)=O)C2=NC(C)(C)Cc3ccccc32)c1,i,i,i,76,i,i
CC1CCC(C(C)C)C(OC(=O)COC(=O)c2ccccc2N)C1 (stereo not given),i,i,i,i,60,i
COc1cc2c(c(OC)c1OC)-c1ccc(O)cc1[C@@H](NC(C)=O)CC2,i,i,i,i,nt,i
Nc1ncc([N+](=O)[O-])s1,i,i,i,i,nt,nt
Clc1ccc(CCC(Cn2ccnc2)Sc2c(Cl)cccc2Cl)cc1 (stereo not given),i,i,i,86,nt,nt
CCN(CC)C(=O)c1ccc2c(c1)C1C=CCC1C(C(=O)O)N2 (stereo not given),i,i,i,i,nt,i
COc1ccc(CC2(CCc3ccncc3)C(=O)NC(=O)NC2=O)c(OC)c1,i,i,281,i,i,i

# Screens from PubChem.
